# The list is not random: actives were taken first. Their share in the collection is about 1.5%.
# CXCR6 inh: inhibitors of human CXCR6 receptor; inhibition, % at 20 µM; actives 0.36% (n = 360,000); CHO-K1 PathHunter CXCR6 beta-arrestin, luminescence; O00574; in the data active means inhibition above about 34%, passing the limit was not always enough;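 further: antagonist mode with CXCL16 agonist at 10 nM final; 0% = 10 nM CXCL16 with DMSO and 100% = unstimulated wells without agonist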
# CCR6 antag: CCR6 (human) receptor antagonism; P51684; CHO-K1 CCR6 PathHunter beta-arrestin, luminescence, CCL20-stimulated; inhibition, % at 20 µM; actives 0.49% (n = 340,000);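 active means compounds whose inhibition of the agonist-driven luminescence signal at 20 µM reaches about 50%, limit read from the data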;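 further: cells stimulated with CCL20 at 14 nM final; plate controls were DMSO with CCL20 for no effect and DMSO without agonist for full effect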
# APJ antagonist: APJ receptor antagonism; AID 2521; P35414; inhibition, % at 20 µM; CHO-K1 APJ beta-arrestin complementation, luminescence; actives 0.32% (n = 330,000);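 active means inhibition above about 40% at 20 µM, limit read from the data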;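 further: cells challenged with 10 nM apelin-13 agonist together with compound; plate controls were apelin-13 plus DMSO wells for no effect and DMSO wells lacking apelin-13 for full effect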
# APJ agonist: APJ receptor agonism | actives 0.11% (n = 330,000) | P35414 | CHO-K1 APJ PathHunter beta-arrestin, luminescence; 0% DMSO wells, 100% apelin | AID 2520 | activation, % at 20 µM;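 active means activation more than six SD over the plate average, tested at 20 µM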;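 further: 0% = DMSO alone and 100% = apelin-13 at 10 nM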
#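 Material: engineered CHO-K1 APJ arrestin reporter cells; amount: 1000 CHO-K1 reporter cells seeded per well; incubation: compound stimulation 90 min at 25 °C, detection 60 min; signal: luminescent beta-gal fragment complementation, chemiluminescent substrate; read-out basis: APJ agonist activity; controls: DMSO-only wells as negative, 10 nM Apelin-13 as positive control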
# EBI2 block: blocks human EBI2 receptor beta-arrestin signaling; EBI2 beta-arrestin recruitment, luminescence, 7a,25-OHC stimulated; inhibition, % at 5 µM; actives 0.81% (n = 360,000); AID 651636; in the data active means inhibition above about 38%;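 further: enzyme fragment complementation signal reports receptor beta-arrestin coupling in cells; 0% = agonist plus DMSO wells and 100% = wells without agonist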
# Target sequence (P32249 whole entry, looked up, the tested form may be a part): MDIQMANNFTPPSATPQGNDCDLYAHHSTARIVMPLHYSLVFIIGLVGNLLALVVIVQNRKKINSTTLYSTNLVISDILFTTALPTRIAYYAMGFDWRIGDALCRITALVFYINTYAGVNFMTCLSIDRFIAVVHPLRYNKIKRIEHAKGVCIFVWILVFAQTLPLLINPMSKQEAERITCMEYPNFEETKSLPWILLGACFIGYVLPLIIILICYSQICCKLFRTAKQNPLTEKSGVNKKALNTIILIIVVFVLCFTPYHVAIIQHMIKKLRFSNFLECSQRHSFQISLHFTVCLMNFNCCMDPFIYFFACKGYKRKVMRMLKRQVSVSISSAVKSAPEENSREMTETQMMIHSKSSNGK
# EBI2 conf: EBI2 (human) antagonism, single concentration confirmation; inhibition, % at 5 µM; shares compounds with EBI2 block; EBI2 beta-arrestin luminescence, 7a,25-OHC antagonism; actives 29% (n = 2,400);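 active means inhibition of at least 50%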
# EBI2 ag: counter-screen for EBI2 antagonists: EBI2 agonist activity; shares compounds with EBI2 block; EBI2-expressing cells, agonist mode, luminescence, 60 min; 0% vehicle, 100% 7α,25-dihydroxycholesterol control; activation, % at 5 µM; 2,400 tested, under 10 active; AID 652000;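 active means activation of at least 50%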
# bGal cs: inhibits E. coli beta-galactosidase, counter-screen for EBI2 antagonists. actives 1% (n = 2,400). AID 652176. purified beta-galactosidase, luminescent Galacton Star, 15 min. shares compounds with EBI2 block. inhibition, % at 5 µM;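 active means replicate-average signal at least 3 plate SD below neutral wells, shown as high inhibition, flagging enzyme-inhibiting false positives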;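 further: 0% = DMSO wells with enzyme and 100% = wells lacking enzyme; higher means stronger loss of beta-gal luminescence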
# An asterisk follows results filed as active; . = no result shown.
SMILES,CXCR6 inh,CCR6 antag,APJ antagonist,APJ agonist,EBI2 block,EBI2 conf,EBI2 ag,bGal cs
COc1ccc(CCNC(=O)/C(C#N)=C/c2cccc(OCc3ccccc3)c2)cc1OC,-7,8,-26,-3,53*,25,1,5
O=C(NCCc1c[nH]c2ccccc12)C(=O)NCC(c1ccco1)N1CCN(c2ccccc2)CC1 (centres undefined),3,18,5,0,36*,14,1,2
COc1ccccc1N1CCN(C(=O)/C=C/c2ccc(C)cc2)CC1,-6,19,-3,1,93*,85*,2,2
Cc1ccc(S(=O)(=O)NC2=C(N3CCN(c4ccccc4F)CC3)C(=O)c3ccccc3C2=O)cc1,24,37,-45,-2,-15,.,.,.
CCOC(=O)CN1CCC(c2cc(-c3ccc(Cl)cc3)n[nH]2)CC1,4,10,10,0,40*,37,-2,-5
CCc1ccc(OCC(=O)N2CCN(c3ccccc3F)CC2)cc1,4,11,-9,1,65*,75*,0,3
CC(NS(=O)(=O)c1ccc(N)cc1)C1CC2CCC1C2 (centres undefined),-8,7,5,0,-8,.,.,.
CC1=CC(=O)C=C(C)C1=NOS(=O)(=O)c1ccccc1,18,-15,.,.,-7,.,.,.
CCN(C[C@H]1N[C@@](CC)(C(=O)OC)[C@H]2C(=O)N(Cc3ccccc3)C(=O)[C@@H]12)C(=O)c1ccccc1,-3,6,5,-4,-4,.,.,.
CC1(C(=O)Nc2cnc3ccccc3c2)CCN1C(=O)CC(c1ccccc1)c1ccccc1 (centres undefined),11,.,.,.,75*,55*,-1,-4
CCCC(=O)c1ccc(N2CCN(C(=O)c3ccc(Br)cc3)CC2)c(F)c1,-4,-2,-20,3,71*,29,3,8
O=C(NC1=NCCS1)c1cccc(S(=O)(=O)N2CCOCC2)c1,0,3,6,-3,0,.,.,.
O=C(/C=C/c1ccc(Cl)cc1)N1CCOCC1,3,15,8,-5,50*,30,-1,-10
O=C(/C=C/c1ccco1)N1CCN(S(=O)(=O)/C=C/c2ccccc2)CC1,-2,-1,-25,3,79*,48,3,2
COc1cccc(N2CCN(C(=O)c3cc(-c4ccc(F)cc4)[nH]c3C)CC2)c1,-4,-6,-2,-1,89*,69*,-1,-14
CCN(CC)c1ccc(C(=O)NNC(=O)CCNC(=O)c2ccccc2)cc1,2,-1,2,-2,-5,.,.,.
Cc1[nH]c2ccc(C(=O)N3CCN(Cc4ccccc4)CC3)cc2c1C,-8,6,-13,-1,65*,40,3,6
COc1ccc(C(=O)N2CCN(c3nc(C4CC4)nc4sc(C)c(C)c34)CC2)cc1,6,9,-1,-2,49*,19,0,1
CCN(CC(=O)Nc1ccc(OC)cc1)CC(=O)Nc1cccc(S(=O)(=O)N2CCOCC2)c1,0,.,.,.,-1,.,.,.
O=C(COc1ccccc1)Nc1ccc2c(c1)C(=O)N(CC1CCCO1)C2=O (centres undefined),-3,6,-4,-4,45*,21,0,8
Cc1ccc(C(C)NC(=O)c2cc3cc(Br)ccc3oc2=N)cc1 (centres undefined),-9,1,-29,-2,4,.,.,.
CCCCNC(=O)C(NC(=O)c1ccc(-c2ccccc2)cc1)C(=O)c1ccccc1 (centres undefined),.,.,.,.,-5,.,.,.
N#Cc1cc2c(nc1SCC(=O)Nc1sc3c(c1C#N)CCC3)CCCC2,-7,-17,5,-2,18,.,.,.
O=C(Nc1ccc(NC(=O)c2ccccc2O)cc1)Nc1ccc(F)cc1F,3,9,-15,5,-1,.,.,.
Cc1cc(C)n(CCN(C)C(=O)C2CCC(=O)N(CCN3CCOCC3)C2)n1 (centres undefined),-27,3,2,0,-4,.,.,.
SMILES,CXCR6 inh,CCR6 antag,APJ antagonist,APJ agonist,EBI2 block,EBI2 conf,EBI2 ag,bGal cs
C=CCn1c(SCc2c(C)noc2C)nc2ccccc2c1=O,1,8,-20,-7,5,.,.,.
O=C(c1ccc(Cl)cc1)N1CCN(C(=O)C2CCCCC2)CC1,-4,3,5,1,60*,17,3,3
Cc1cccc(OCCNc2ccc(C(F)(F)F)cc2[N+](=O)[O-])c1,-1,21,-12,-3,-4,.,.,.
O=C(NCCc1ccc(Cl)cc1)C1CCN(S(=O)(=O)N2CCCCC2)CC1,0,17,-28,-5,44*,14,0,6
Cc1ccc(S(=O)(=O)N2CCN(C(=O)CCOc3ccccc3C)CC2)cc1C,0,-8,15,8,48*,25,0,6
COC(=O)c1ccccc1-c1ccc(/C=N/NC(=O)c2cc3ccccc3o2)o1,-2,3,-10,1,4,.,.,.
O=C(N/N=C/C=C/c1ccc2c(c1)OCO2)C(O)c1ccccc1 (centres undefined),1,3,6,1,4,.,.,.
COc1ccc([C@H]2C[C@H](O)[C@@H](n3cc(-c4ccc(F)cc4)nn3)CN2C(=O)C2CCCCC2)cc1,2,.,.,.,9,.,.,.
Fc1cccc(NC(=S)NNc2ccccc2)c1,7,16,-16,1,-9,.,.,.
Nc1ccc2c(c1)Cc1cc([N+](=O)[O-])ccc1-2,6,17,14,-3,1,.,.,.
Cc1ccc(F)c(CNC(=O)C2(C)CCCN2C(=O)C(C)C)c1F (centres undefined),-8,.,.,.,-8,.,.,.
O=C(NNC(=O)c1cc(Br)c(Br)s1)c1csc(N2CCOCC2)n1,6,-3,-55,-4,-7,.,.,.
COc1ccc(CC(=O)N2CCC(c3ccccc3)C2)cc1 (centres undefined),-7,4,-3,-3,48*,43,0,6

# Screening results deposited in PubChem by Sanford-Burnham Center for Chemical Genomics.
